# Measurements: ChEMBL document CHEMBL3046072, “Plant P5C reductase as a new target for aminomethylenebisphosphonates” (J Agric Food Chem, 2007)
# pIC50, pKi: −log10 of the molar value.
# Legend:
# [1] = molecular target: T1, Pyrroline-5-carboxylate reductase (Arabidopsis thaliana) (UniProt P54904); assay: Inhibition of Arabidopsis thaliana P5C reductase catalytic activity assessed as inhibition of NADH oxidation at 340 nm OD at 0.2 mM by NADH oxidation assay; design: scale not given: the % may be the effect or the level left
# T1 sequence (whole entry): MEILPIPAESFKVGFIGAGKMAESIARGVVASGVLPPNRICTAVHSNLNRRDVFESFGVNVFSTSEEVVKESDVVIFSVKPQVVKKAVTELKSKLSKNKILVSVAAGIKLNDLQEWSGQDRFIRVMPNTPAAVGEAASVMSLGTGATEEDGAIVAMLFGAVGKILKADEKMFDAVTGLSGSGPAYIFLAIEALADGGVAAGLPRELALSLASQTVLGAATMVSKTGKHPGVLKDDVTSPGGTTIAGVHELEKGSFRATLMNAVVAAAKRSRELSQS
# [2] = molecular target: T1, Pyrroline-5-carboxylate reductase (Arabidopsis thaliana); assay: Inhibition of Arabidopsis thaliana P5C reductase catalytic activity assessed as […] at 535 nm OD at 0.5 mM by P5C utilization assay; design: scale not given: the % may be the effect or the level left
# How it was run: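 The partially purified Arabidopsis enzyme was run in the same Tris pH 8.0/MgCl2/DL-P5C/NADH mix with compound at 0.5 mM, at 35 °C. Aliquots taken every 40 s received Na acetate and 0.15% ninhydrin in acetic acid, then 10 min at 55 °C. Residual P5C was read at 535 nm (ε 4600 M⁻¹ cm⁻¹). At least three replicates; activity given as % of untreated control.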
# [3] = molecular target: T2, Pyrroline-5-carboxylate reductase (Arabidopsis thaliana, UniProt P54904); assay: Inhibition of Arabidopsis thaliana P5C reductase catalytic activity; details: read-out: I50
# T2 sequence (P54904 whole entry): T1 sequence (whole entry)
# How it was run: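 P5C reductase partially purified from A. thaliana Columbia suspension-cultured cells by ammonium sulfate cut and two DEAE-Sephacel steps. Assay at 35 °C: 100 mM Tris-HCl pH 8.0, 0.1 mM MgCl2, 2 mM DL-P5C, 0.25 mM NADH. Read as NADH oxidation at 340 nm, or as P5C loss by ninhydrin at 535 nm. Inhibitor neutralised to pH 7.4, tested over 0.010–5 mM. I50 from regression of % control activity versus log concentration.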
# [4] = molecular target: T2, Pyrroline-5-carboxylate reductase; assay: Noncompetitive inhibition of Arabidopsis thaliana P5C reductase by Lineweaver-Burk plot
# [5] = molecular target: 3-phosphoshikimate 1-carboxyvinyltransferase (Nicotiana tabacum); assay: Inhibition of EPSP synthase in Nicotiana tabacum (tobacco) cells; details: read-out: I50
# [6] = molecular target: T2, Pyrroline-5-carboxylate reductase; assay: Uncompetitive inhibition of Arabidopsis thaliana P5C reductase by Dixon plot
# [7] = molecular target: 3-phosphoshikimate 1-carboxyvinyltransferase (Spinacia oleracea); assay: Inhibition of Spinacia oleracea (spinach) EPSP synthase activity; details: read-out: I50
# [8] = molecular target: T2, Pyrroline-5-carboxylate reductase; assay: Noncompetitive inhibition of Arabidopsis thaliana P5C reductase by Lineweaver-Burk plot in presence of NADPH
SMILES,Activity [1] [%],Activity [2] [%],further results
O=[N+]([O-])c1cccc(NC(P(=O)(O)O)P(=O)(O)O)c1,102,96.4,–
Cc1cccc(NC(P(=O)(O)O)P(=O)(O)O)n1,88.7,103,–
Cc1ccnc(NC(P(=O)(O)O)P(=O)(O)O)c1,106,106,–
Cc1nc(NC(P(=O)(O)O)P(=O)(O)O)c(Br)cc1Br,66.1,54.8,pIC50 [3]: 3.52
Cc1ccc(NC(P(=O)(O)O)P(=O)(O)O)cc1,110,98.2,–
NC(P(=O)(O)O)P(=O)(O)O [AMINOMETHYLENEBISPHOSPHONIC ACID],106,84.6,pIC50 [3]: 4.36
O=P(O)(O)C(NCc1ccccn1)P(=O)(O)O,118,92.9,–
O=P(O)(O)C(Nc1ccncc1)P(=O)(O)O,115,101,–
O=C(O)c1cccnc1NC(P(=O)(O)O)P(=O)(O)O,96.3,94.1,–
O=P(O)(O)C(Nc1ncc(Cl)cc1Cl)P(=O)(O)O,105,97,–
O=P(O)(O)C(Nc1ccc(I)cn1)P(=O)(O)O,106,89.9,–
O=P(O)(O)C(Nc1ncccn1)P(=O)(O)O,110,91.7,–
O=P(O)(O)C(Nc1ccnc(Cl)c1)P(=O)(O)O,91.2,97.9,–
O=P(O)(O)C(Nc1ccc(Cl)nc1)P(=O)(O)O,99.4,94.9,–
"O=P(O)(O)C(Nc1cc(Cl)cc(Cl)c1)P(=O)(O)O [(3,5-DICHLOROPHENYLAMINO)METHYLENEDIPHOSPHONIC ACID]",37.7,28,pKi [4]: 3.70; pIC50 [5]: 4.52; pKi [6]: 4.99; pIC50 [7]: 4.52; pKi [8]: 3.64
O=P(O)(O)C(Nc1ccccc1)P(=O)(O)O,98.3,114,–
O=P(O)(O)C(Nc1ccc(Cl)cn1)P(=O)(O)O,101,92.4,–
O=P(O)(O)C(NCCc1ccc(O)cc1)P(=O)(O)O,105,94.4,–
O=P(O)(O)C(NC1CCCCC1)P(=O)(O)O,108,93.8,–
O=C(O)c1cccc(NC(P(=O)(O)O)P(=O)(O)O)c1,95,92.4,–
O=P(O)(O)C(Nc1ncc(Br)cc1Br)P(=O)(O)O,92,99.8,–
O=P(O)(O)C(Nc1cccnc1)P(=O)(O)O,109,102,–
O=P(O)(O)C(NCc1ccccc1)P(=O)(O)O,98.5,100,–
O=P(O)(O)C(Nc1ccc(Br)cn1)P(=O)(O)O,104,100,–
O=P(O)(O)C(Nc1ccccn1)P(=O)(O)O,114,104,–
Cc1ccccc1CNC(P(=O)(O)O)P(=O)(O)O,109,96.9,–
